MC4R barr agon – human MC4R agonism via beta-arrestin; P32245; U2OS MC4R beta-arrestin complementation, luminescence; percent of melanotan II response, DMSO zero; activation, % at 8.9 µM; 360,000 compounds, 0.98% hits;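 active = activation above a per-plate cutoff, the mean activation of sample wells on that plate plus 3 SD, cut at about 8% in these data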
Target sequence (P32245 whole entry, looked up): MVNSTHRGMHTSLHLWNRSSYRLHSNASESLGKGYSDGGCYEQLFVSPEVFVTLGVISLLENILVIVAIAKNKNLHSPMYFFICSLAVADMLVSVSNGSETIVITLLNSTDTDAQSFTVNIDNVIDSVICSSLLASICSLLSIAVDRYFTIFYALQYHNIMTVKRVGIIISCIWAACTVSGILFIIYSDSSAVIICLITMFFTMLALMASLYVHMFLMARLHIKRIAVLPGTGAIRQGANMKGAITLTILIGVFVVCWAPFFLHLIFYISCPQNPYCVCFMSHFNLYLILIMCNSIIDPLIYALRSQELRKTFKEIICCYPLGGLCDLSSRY
TAAR1 agonist – human TAAR1 agonism | Q96RJ0 | CHO RD-HGA16 TAAR1, Fluo-8 calcium fluorescence; vehicle wells 0%, saturating PEA agonist 100% | activation, % at 3 µM | 360,000 compounds, 0.99% hits;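 active = activation above the mean activation of all test compounds in the run plus 3 SD, cut at about 38% in these data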
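Test system: RD-HGA16 (CHO) cells co-expressing Gα16 and hTAAR1 | Doses: Single dose, 3 µM | Schedule: 17-24 h seeding, 75 min 37 °C dye, 30 min RT | Evaluation: % activation from peak over basal fluorescence ratio, DMSO-to-PEA scaled | Technique: Kinetic Fluo-8 calcium fluorescence | Benchmarks: Low control DMSO, high control PEA (EC100)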
TAAR1 antag – human TAAR1 antagonism; Q96RJ0; CHO RD-HGA16 TAAR1, Fluo-8 calcium fluorescence, antagonist; inhibition, % at 3 µM; 360,000 compounds, 1.5% hits; AID 624466;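 active = inhibition above a per-plate cutoff, the mean inhibition of test compounds on that plate plus 3 SD, cut at about 49% in these data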
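test system = CHO RD-HGA16 cells bearing hTAAR1 | replication = singlicate | controls = DMSO-only wells and EC80 β-PEA-stimulated wells | reagent = EC80 β-phenethylamine stimulus | read-out basis = percent inhibition of PEA-evoked calcium signal, max/basal emission ratio | schedule = seeding 17-24 h prior, 75-min 37 °C, 30-min RT dye loading | signal = kinetic Fluo-8 calcium fluorescence measurement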
HTR2A ag – mouse HTR2A agonism via beta-arrestin recruitment | 360,000 compounds, 0.66% hits | activation, % at 7.6 µM | AID 624169 | CHO-K1 mHTR2A beta-arrestin complementation, luminescence; percent of 30 µM serotonin response;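 active = activation above a run cutoff, the mean activation of all tested compounds plus 3 SD, cut at about 14% in these data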
MC4R antag cAMP – blocks human MC4R cAMP signaling. MC4R-expressing cells, MTII-stimulated cAMP, LANCE TR-FRET. 360,000 compounds, 0.48% hits. inhibition, % at 6.5 µM. P32245. AID 540295;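 active = inhibition above its plate's cutoff, the mean of tested wells on that plate plus 3 SD, cut at about 29% in these data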
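Material: U2OS-MC4R stable cell line | Reagent: Melanotan II challenge after compound preincubation | Doses: One concentration, 6.5 µM nominal | Incubation: 30-min compound preincubation, 1-h Melanotan II challenge, 1-h detection, room temperature | Signal: TR-FRET cAMP assay | Replicates: One well per compound, no replicates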
Beta2AR agonist – human beta-2 adrenergic receptor agonism by FAP | P07550 | Am2.2-beta2AR cells, FAP receptor internalization, flow cytometry | response, % (test concentration not listed) | 340,000 compounds, 0.43% hits | AID 504454;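 active = response above a set limit, near 3 SD of response in nonfluorescent compounds, cut at about 42% in these data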
Target sequence (P07550 whole entry, looked up): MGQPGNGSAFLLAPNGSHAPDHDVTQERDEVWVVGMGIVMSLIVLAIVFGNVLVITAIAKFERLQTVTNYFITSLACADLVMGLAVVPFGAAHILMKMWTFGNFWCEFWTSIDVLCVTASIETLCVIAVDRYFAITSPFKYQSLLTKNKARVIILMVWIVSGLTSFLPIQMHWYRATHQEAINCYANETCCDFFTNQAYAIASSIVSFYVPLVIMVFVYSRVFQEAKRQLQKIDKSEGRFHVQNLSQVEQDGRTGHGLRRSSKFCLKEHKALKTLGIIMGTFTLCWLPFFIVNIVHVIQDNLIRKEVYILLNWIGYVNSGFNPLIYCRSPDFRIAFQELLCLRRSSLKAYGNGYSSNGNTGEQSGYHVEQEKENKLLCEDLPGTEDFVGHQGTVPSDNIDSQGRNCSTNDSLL
MC4R barr ag – human MC4R beta-arrestin agonism confirmation. shares compounds with MC4R barr agon. U2OS MC4R beta-arrestin recruitment, luminescence; scaled DMSO 0%, Melanotan II 100%. activation, % at 8.9 µM. 2,400 compounds, 31% hits;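 active = mean activation across replicates above the hit cutoff set in the earlier primary screen, cut at about 8% in these data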
MOR-DOR barr ag – activates mu-delta opioid heterodimer, MC4R agonist counter-screen; U2OS PathHunter beta-arrestin, beta-gal luminescence; percent of deltorphin B response, DMSO zero; AID 602194; shares compounds with MC4R barr agon; 2,400 compounds, 5.8% hits; activation, % at 9.2 µM;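 active = mean activation across replicates exceeds the hit threshold derived in the earlier primary screen, cut at about 18% in these data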
MOR ag counter – OPRM1 agonism in mouse HTR2A counterscreen; activation, % at 9.3 µM; 2,300 compounds, 5.3% hits; AID 624380; U2OS OPRM1 beta-arrestin PathHunter, luminescence; DMSO 0%, DAMGO 9.3 µM 100%; shares compounds with HTR2A ag;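 active = mean activation above the mean of DMSO-only wells plus 3 SD, cut at about 0.5% in these data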
HTR2A ag conf – mouse HTR2A agonism confirmed; shares compounds with HTR2A ag; CHO-K1 PathHunter beta-arrestin recruitment, luminescence; DMSO 0%, 30 µM serotonin 100%; activation, % at 7.6 µM; 2,300 compounds, 19% hits; AID 624381;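 active = mean activation across triplicates above the hit threshold derived in the original primary screen, cut at about 15% in these data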
TAAR1 nonsel count – counter-screen for TAAR1 antagonists: nonselective antagonists; shares compounds with TAAR1 antag; counterscreen cell line, calcium fluorescence, antagonist mode; 2,400 compounds, 77% hits; inhibition, % at 3 µM; in the data active = inhibition above about 22%;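 note: CHO-Ga16 host cells stimulated with ATP at an EC80 level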
TAAR1 antag conf – human TAAR1 antagonism, confirmed | shares compounds with TAAR1 antag | TAAR1-expressing cells, fluorescence antagonist read-out | inhibition, % at 3 µM | 2,400 compounds, 40% hits | AID 651785; in the data active = inhibition above about 49%;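 note: CHO-Ga16 host cells challenged with agonist PEA near its EC80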
Ga16 nonsel ag – nonselective Ga16 agonist in TAAR1 antagonist counter-screen | shares compounds with TAAR1 antag | Ga16-expressing cells, calcium fluorescence, agonist counterscreen | activation, % at 3 µM | 2,400 compounds, 18% hits; in the data active = activation above about 12%
TAAR1 ag counter – activates human TAAR1 in antagonist counter-screen; shares compounds with TAAR1 antag; hTAAR1 cell line, fluorescence activation, agonist mode; activation, % at 3 µM; 2,400 compounds, 2% hits; AID 651955; in the data active = activation above about 37%;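 note: CHO cells stably expressing TAAR1 with calcium dye readout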
Each line names hits and unclear results; the compound was inactive in the other large screens (follow-up assays come after a bar, where shown); ! = not active in a repeat. The list is not random: actives were taken first. Their share in the collection is about 4.3%.

CC(N)Cc1c[nH]c2ccc(OCc3cccs3)cc12 (stereo unspecified)	HTR2A ag 22 | MOR ag counter inactive | HTR2A ag conf inactive
COc1ccccc1OP(=O)(Nc1ccc(Br)cc1)Oc1ccccc1OC	MC4R barr agon 18, TAAR1 antag 78 | MC4R barr ag inactive | MOR-DOR barr ag inactive | TAAR1 nonsel count 30 | TAAR1 antag conf 56 | Ga16 nonsel ag inactive | TAAR1 ag counter inactive
OCCNCCc1c[nH]c2ccc(OCc3ccccc3)cc12	none
CC(C)(C)c1cc(OC(=O)Cc2ccccc2)ccc1O	MC4R barr agon 10, HTR2A ag 15 | MC4R barr ag inactive | MOR-DOR barr ag inactive | MOR ag counter inactive | HTR2A ag conf inactive
COc1ccc(CCNCc2ccc(C)s2)cc1OC	HTR2A ag 16 | MOR ag counter inactive | HTR2A ag conf inactive
COc1ccc(NP(=O)(Nc2ccc(OC)cc2)Oc2ccccc2)cc1	none
CC1CCC(C(C)C)C(OC(=O)Cn2c(COc3ccccc3)[n+](C)c3ccccc32)C1 (stereo unspecified)	MC4R barr agon 29 | MC4R barr ag 10 | MOR-DOR barr ag inactive
COc1ccc(C(=O)N2C[C@H]3C[C@@H](C2)c2cccc(=O)n2C3)cc1OC	none
CC[C@@H]1C(=O)OC[C@@H]1Cc1cncn1C	HTR2A ag 18! | MOR ag counter inactive | HTR2A ag conf inactive
CCCN1CCc2cccc3c2[C@H]1Cc1ccc(O)c(O)c1-3	HTR2A ag 62 (no result: TAAR1 agonist, TAAR1 antag) | MOR ag counter 1.4 | HTR2A ag conf 136
CCOP(=O)(OCC)C(O)c1ccccc1 (stereo unspecified)	HTR2A ag 16 | MOR ag counter inactive | HTR2A ag conf inactive
CC[C@H](C)[C@@H]1NC(=O)[C@@H](CC(C)C)NC(=O)[C@H](C(C)C)NC(=O)[C@H]2CSSC[C@H](NC1=O)C(=O)N2	HTR2A ag 57 (no result: MC4R barr agon, MC4R antag cAMP, Beta2AR agonist) | MOR ag counter 1.7 | HTR2A ag conf 41
CC(Cc1ccccc1)NC(=O)Cc1ccc([N+](=O)[O-])cc1 (stereo unspecified)	none
C#CC[N+]1(C)[C@@H]2CC[C@H]1CC(OC(=O)C(CO)c1ccccc1)C2 (stereo partly specified)	none
CCCCCn1c(=O)c(C(=O)NCc2ccco2)c(O)c2ccccc21	HTR2A ag 18 | MOR ag counter inactive | HTR2A ag conf inactive
C[C@]12CCC(OC(=O)CCC(=O)O)CC1=CCC1C2CC[C@]2(C)C(=O)CCC12 (stereo partly specified)	none
Cc1ccc(CNCCc2ccc(F)cc2)s1	none
COc1ccc(CNC(C)Cc2cccs2)cc1 (stereo unspecified)	none
CCCCn1c(O)c(C(C)=NCC2CCCO2)c(=O)[nH]c1=O (stereo unspecified)	none
COc1ccc2[nH]cc(CCN)c2c1	HTR2A ag 52 | MOR ag counter inactive | HTR2A ag conf 28
Brc1cccc(CNCCc2ccc3c(c2)OCO3)c1	HTR2A ag 21 | MOR ag counter 1.4 | HTR2A ag conf 21
COc1ccc(CCNCc2sccc2C)cc1OC	HTR2A ag 32 | MOR ag counter inactive | HTR2A ag conf inactive
Cc1nc(N2CCN(Cc3ccc4c(c3)OCO4)CC2)[nH]c(=O)c1C	none
Nc1ccc(C2(c3ccc(N)cc3)c3ccccc3-c3ccccc32)cc1	MC4R barr agon 70 | MC4R barr ag 45 | MOR-DOR barr ag inactive
CC(C)OC(=O)Cc1ccccc1	none
Nc1ccc(Cc2ccc(N)cc2)cc1	none
S=P1(Oc2ccccc2)Nc2ccccc2N1	none
CC(C)CCNC(=O)c1c(N)n(Cc2ccc3c(c2)OCO3)c2nc3ccccc3nc12	MC4R barr agon 13 | MC4R barr ag 8.4 | MOR-DOR barr ag inactive
C[C@H](N)CN1CCc2ccc(Br)cc21	HTR2A ag 49 | MOR ag counter inactive | HTR2A ag conf 36
O=P(NC(c1ccccc1)c1ccccc1)(Oc1ccccc1)Oc1ccccc1	MC4R barr agon 11, TAAR1 antag 64 | MC4R barr ag inactive | MOR-DOR barr ag inactive | TAAR1 nonsel count 32 | TAAR1 antag conf 65 | Ga16 nonsel ag inactive | TAAR1 ag counter inactive
CC(C)CNC(=O)c1c(N)n(Cc2ccc3c(c2)OCO3)c2nc3ccccc3nc12	MC4R barr agon 11 | MC4R barr ag 9.2 | MOR-DOR barr ag inactive
CCOc1ccc(N2C(=O)/C(=C/c3ccc(C)o3)C(=O)NC2=S)cc1	none
CC[C@@H]1C(=O)OC[C@@H]1Cc1cncn1C	none
CCN(CC)c1ccc(N=Cc2c(O)n(Cc3ccco3)c(=O)[nH]c2=O)cc1	MC4R barr agon 11 | MC4R barr ag inactive | MOR-DOR barr ag inactive
